Fewer inactive variants are shown than the library holds.
B1: tRNA (parent)
chain: GUUCCGUUGGCGUAAUGGUAACGCGUCUCCCUCCUAAGGAGAAGACUGCGGGUUCGAGUCCCGUACGGAACG

Variants of: B1
Assay: yeast fitness relative to wild type (ratio to wild type); higher = fitter; tRNA-Arg(CCU), competitive growth, 37 C, YPD
Procedure, shortened: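 Variants of the tRNA-Arg(CCU) gene, chemically synthesised with a 3% per-site mutation rate at 69 sites, were placed at the native genomic locus in Saccharomyces cerevisiae. The pooled strains were competed in YPD at 37°C for 24 hours in six parallel replicates. Gene amplicons from the start population and from each end population were read by 100-nucleotide paired-end sequencing. Darwinian fitness relative to wild type came from changes in genotype frequencies; genotypes needed ≥ 100 starting reads, and estimates < 0.5 were set to 0.5.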

Variant | yeast fitness
G10A G44C A65C G67A | ≤ 0.5
G10A G44C G63C | ≤ 0.5
G10A G48C | 0.733
G10A G48C G67C | 0.56
G10A G50A U59G C62A | ≤ 0.5
G10A G51A | 0.691
G10A G51A C55G G67U G68C | ≤ 0.5
G10A G51C G58U | ≤ 0.5
G10A G52A A57G C66U | ≤ 0.5
G10A G52A A69U | ≤ 0.5
G10A G56A | 0.754
G10A G58A A69U | 0.54
G10A G63A | 0.698
G10A G67A | 0.75
G10A G67C | 0.819
G10A G68A | 0.753
G10A G68U | 0.75
G10A U13A A14C A43U C60G | ≤ 0.5
G10A U13A C24A C55G C62U | ≤ 0.5
G10A U13A C24A U54A | ≤ 0.5
G10A U13A C24U | 0.599
G10A U13A C24U A65C | ≤ 0.5
G10A U13A C24U A70C | ≤ 0.5
G10A U13C | 0.658

Variant | yeast fitness
G10A U13C A21U | ≤ 0.5
G10A U13C A40C | ≤ 0.5
G10A U13C G18C A20U C30A | ≤ 0.5
G10A U13G A36G | 0.52
G10A U13G A43U U53C | ≤ 0.5
G10A U13G C27U C46G | ≤ 0.5
G10A U13G C27U C46G G67A | ≤ 0.5
G10A U16A A57U | 0.558
G10A U16A A65C | ≤ 0.5
G10A U16A C24A G39C A43U C60U | ≤ 0.5
G10A U16A C31A A42G A43G G68C | ≤ 0.5
G10A U16A C31A G51A A70U | ≤ 0.5
G10A U16A C31A G52C | ≤ 0.5
G10A U16A G17A U32A A42U G48C | ≤ 0.5
G10A U16A G38A U64C | ≤ 0.5
G10A U16A G38C G41C A65G | ≤ 0.5
G10A U16A G52A A65U | ≤ 0.5
G10A U16A G63A | ≤ 0.5
G10A U16A G68A | 0.567
G10A U16A U32C A65G | ≤ 0.5
G10A U16A U64A | 0.544
G10A U16C A36G G48C | ≤ 0.5
G10A U16G | 0.611
G10A U19A A40C | ≤ 0.5

Variant | yeast fitness
G10A U19A A40C A42C | 0.541
G10A U19A A40C A42C G68A A70C | ≤ 0.5
G10A U19A A42G A65C | ≤ 0.5
G10A U19A G41C C66U | 0.617
G10A U19A G44C C49U G67C | ≤ 0.5
G10A U19A G44C U54G C55U | ≤ 0.5
G10A U19C A36G G48A C49G | ≤ 0.5
G10A U26A C27U C29A A65G G68C | 0.563
G10A U26A C27U C29A G48A C62A | ≤ 0.5
G10A U26A C49U C66U | ≤ 0.5
G10A U26A G63A | ≤ 0.5
G10A U26A G63A C66U | ≤ 0.5
G10A U28C C61U C66G | ≤ 0.5
G10A U32C G63A | ≤ 0.5
G10A U32G | ≤ 0.5
G10A U32G C34A | ≤ 0.5
G10A U32G C66A | ≤ 0.5
G10A U35A | 0.62
G10A U35A A37G A43U A45C | ≤ 0.5
G10A U35A A57C | ≤ 0.5
G10A U35A G52C C66U | ≤ 0.5
G10A U35A G56A A65G C66U | ≤ 0.5
G10A U35C | 0.582
G10A U35C A42C A43C | ≤ 0.5

Variant | yeast fitness
G10A U35C A45G C49G G56A A65C | ≤ 0.5
G10A U35G | ≤ 0.5
G10A U35G A37U U47C A70G | ≤ 0.5
G10A U35G A37U U47C G56C A69C | ≤ 0.5
G10A U35G A37U U47C G56C U64C A69C | ≤ 0.5
G10A U47A | 0.815
G10A U47A A65C | ≤ 0.5
G10A U47C | 0.589
G10A U47C C62U | 0.566
G10A U53A G58A G68U | ≤ 0.5
G10A U53G C60A G68U A69C | ≤ 0.5
G10A U54A | 0.698
G10A U54A C55G | ≤ 0.5
G10A U54C | 0.643
G10A U54C C61G | ≤ 0.5
G10A U59C G68C | ≤ 0.5
G10A U64C A69U | 0.542
G10C A14C A15C A43U | ≤ 0.5
G10C A14C A15G U64G | ≤ 0.5
G10C A14C A40C C60A G63A | ≤ 0.5
G10C A14C C24U A70C | ≤ 0.5
G10C A14C G18A | ≤ 0.5
G10C A14C G52C | ≤ 0.5
G10C A14G A36U | ≤ 0.5

Variant | yeast fitness
G10C A14G C22U A37G A40U C46A U54C | ≤ 0.5
G10C A14G C24A | ≤ 0.5
G10C A14G C24A A70U | ≤ 0.5
G10C A14G C62U | ≤ 0.5
G10C A14G C66U | 0.505
G10C A14G G39A A65U | ≤ 0.5
G10C A14G U28C G39A A65U | ≤ 0.5
G10C A14U A20U C31A C55G G56C | ≤ 0.5
G10C A14U C22U C24G U35C G56C U64A | ≤ 0.5
G10C A14U C29G | 0.584
G10C A14U C31G | ≤ 0.5
G10C A14U C62U A69C | ≤ 0.5
G10C A14U C62U G67U | ≤ 0.5
G10C A14U G25A C27U U53C | ≤ 0.5
G10C A14U G25A C27U U53C A70G | 0.536
G10C A14U G25A C27U U53C C61U A70G | ≤ 0.5
G10C A14U G56A | ≤ 0.5
G10C A14U G67A | ≤ 0.5
G10C A14U U19A C22U | 0.505
G10C A14U U19A C22U C60U G68C | ≤ 0.5
G10C A14U U19A C22U C62U | ≤ 0.5
G10C A14U U19A C22U C66U | ≤ 0.5
G10C A14U U19A C22U G68A | ≤ 0.5
G10C A14U U19A C22U U47C | ≤ 0.5

Variant | yeast fitness
G10C A14U U19A C22U U59G A65C | ≤ 0.5
G10C A14U U28A A57C | ≤ 0.5
G10C A15C A21C | ≤ 0.5
G10C A15C A21C A69U | ≤ 0.5
G10C A15C A43C | ≤ 0.5
G10C A15C C29G G48A | 0.643
G10C A15C C46U | ≤ 0.5
G10C A15G C31A C33U A40C G44C G48U C49G | ≤ 0.5
G10C A15G C61A | ≤ 0.5
G10C A15G G58C | 0.559
G10C A15G U35A G44A A69U | ≤ 0.5
G10C A15G U35A G44A C61A U64C | ≤ 0.5
G10C A15U | 0.691
G10C A15U A37U | ≤ 0.5
G10C A15U A37U A45C G52C | 0.606
G10C A15U A37U A45C U47C G52C | ≤ 0.5
G10C A15U C27A C49G U64A | ≤ 0.5
G10C A15U C29G C46U G51C | ≤ 0.5
G10C A20C | 0.631
G10C A20C U28C A45G | ≤ 0.5
G10C A20G A21C C27A C49U U54A A70C | 0.653
G10C A20G C24U G38C | 0.561
G10C A20G C24U G38C A57C G63C | ≤ 0.5
G10C A20G C66U | ≤ 0.5

Variant | yeast fitness
G10C A20G U26C C46U | ≤ 0.5
G10C A20U C22A | ≤ 0.5
G10C A20U C60G | 0.587
G10C A20U G41U A57U | ≤ 0.5
G10C A21C C27A C34A C49G A65G | ≤ 0.5
G10C A21C U26C C31A A42U | ≤ 0.5
G10C A21C U26G C34U A40G G51A | 0.598
G10C A21G C22U C46U G56C | 0.58
G10C A21G C30A G38C C46U | 0.681
G10C A21G C30A G38C C46U A70C | 0.869
G10C A21G G23A | ≤ 0.5
G10C A21G G56A | ≤ 0.5
G10C A21U | 0.675
G10C A21U C22G G67C | 0.765
G10C A36C A57C | ≤ 0.5
G10C A36C C55U | ≤ 0.5
G10C A36C G48A | ≤ 0.5
G10C A36G | 0.663
G10C A36G A57U | ≤ 0.5
G10C A36U C66U A70C | ≤ 0.5
G10C A37G G52A C55G | 0.567
G10C A37G G52A C55G G58A | ≤ 0.5
G10C A37U A45G C66U | ≤ 0.5
